From PubChem BioAssay
PfGluPho inh = PfG6PD (Plasmodium falciparum) enzyme inhibition. actives 0.78% (n = 350,000). inhibition, % at 20 µM. PfGluPho enzyme, NADPH resazurin-diaphorase fluorescence. AID 504690;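 active = inhibition reaching at least a set limit at 20 µM in the primary screen, cut at about 59% in these data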;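 also: 0% = DMSO wells with substrate and 100% = DMSO wells lacking glucose-6-phosphate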
Diaphorase inh = counter-screen for diaphorase-based assays: diaphorase inhibitors and chemical oxidizers; diaphorase resazurin-to-resorufin fluorescence, NADH, 16 min; bacterial (C. kluyveri) enzyme, not human; inhibition, % at 20 µM; actives 0.69% (n = 190,000); AID 1217;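 active = primary screen inhibition at 20 µM above a set limit, cut at about 50% in these data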;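 also: plate controls were DMSO with full reaction for no effect and wells lacking NADH for full effect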
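System: Bacterial diaphorase enzyme (C. kluyveri) | Incubation: 16-min room-temperature incubation before reading | Benchmarks: No-NADH positive control and DMSO neutral control | Measured by: Resorufin fluorescence 544/590 nm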
Diaph act CS = diaphorase activation or chemical reduction counter-screen | Diaphorase/resazurin coupled assay, resorufin fluorescence, 16 min; stronger effect = higher value; 1 = vehicle wells, 0 = NADH-free wells | activation factor at 20 µM | actives 0.005% (n = 190,000);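 active = diaphorase activity raised at least twofold by the compound at 20 µM; inactive = activation factor below 2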
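Material: purified diaphorase enzyme from Clostridium kluyveri / Medium: HEPES pH 7.4 buffer with MgCl2 and Tween 20 / Schedule: enzyme reaction of 16 min at room temperature / Measured by: resorufin fluorescence, excitation 544 nm, emission 590 nm / Evaluation: rise in resorufin formation, marking diaphorase activation or chemical reduction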
G6PDH CS = L. mesenteroides G6PDH inhibition counter-screen; Purified L. mesenteroides G6PDH, diaphorase/resazurin coupled fluorescence, 45 min; actives 0.12% (n = 200,000); AID 1020; inhibition, % at 5 µM; in the data active = inhibition above about 50%
HKDC1 inhibitor = inhibitors of human hexokinase HKDC1. Q2TB90. AID 493160. actives 0.16% (n = 340,000). recombinant HKDC1, G6PDH/diaphorase resazurin coupled fluorescence. inhibition, % at 20 µM;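 active = inhibition above about 35% when tested at 20 µM, limit read from the data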;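 also: plate controls were DMSO wells with enzyme for no effect and DMSO wells lacking enzyme for full effect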
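System: Recombinant HKDC1 hexokinase | Amount: HKDC1 at 5 µg/mL | Reagent: Glucose with 1 mM ATP | Doses: Single 20 µM dose | Incubation: Reaction time 90 min, room temperature, protected from light | Signal: Coupled resazurin fluorescence, excitation 525 nm, emission 613 nm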
Active calls of the source: *; / = no result shown. Most compounds without a hit are left out; they make up all but 1.2% or so of the library.

SMILES	PfGluPho inh	Diaphorase inh	Diaph act CS	G6PDH CS	HKDC1 inhibitor
O=C(CCC1CCCN(c2ncccn2)C1)NCc1ccc(F)c(F)c1 (configuration not stated)	-5	2	1	0	-13
CCCCN1C(=O)C(CC(=O)NCCc2ccccn2)CC(C(=O)N2CCOCC2)=C1C (configuration not stated)	1	/	/	/	/
CN(C)c1ccc(NC2=C(Cl)C(=O)c3ccccc3C2=O)cc1	29	27	0.7	51*	-21
c1ccc(Nc2cccc(Nc3ccccc3)n2)cc1	57	55*	0.5	20	14
Cc1nn(C)c(C)c1/C=C(\C#N)S(=O)(=O)c1ccc(F)cc1	-17	/	/	/	/
Cc1cc(C)cc(N=Cc2ccc([N+](=O)[O-])s2)c1	62*	20	0.8	15	14
CC(=O)OCCNc1cc(SC(C)C)c2nonc2c1[N+](=O)[O-]	-2	52*	0.5	-2	12
O=[N+]([O-])c1c(NCCO)cc(N2CCCCC2)c2nonc12	13	52*	0.5	26	10
C[C@@H]1CN([C@H](C)CO)S(=O)(=O)c2ccc(C#Cc3ccccc3)cc2O[C@H]1CN(C)C(=O)Nc1ccc2c(c1)OCO2	23	/	/	/	/
c1ccc(N2CCN(c3nc4ccccc4[nH]3)CC2)nc1	-15	67*	0.3	5	4
Cc1ccc(C(=O)NC(=S)NNC(=O)CCN2CCOCC2)cc1	-21	67*	0.3	-7	-5
CCCCn1c(N)c(C(=S)NC(=O)CC(C)(C)C)c(=O)n(C)c1=O	-18	62*	0.4	-6	27
C=C(C)CN(CC)c1nc(N)c2c(N)nc3c(c2c1C#N)CC(=O)N3C12CC3CC(CC(C3)C1)C2	24	20	0.8	4	8
Cc1nc2c3cc(F)ccc3n(Cc3ccccc3F)c2s1	-1	9	0.9	0	-3
CC(C)CC1NC(=O)c2cccnc2-n2c1nc1cc(F)ccc1c2=O (configuration not stated)	1	/	/	/	/
O=[N+]([O-])C1=CC=C2C(=NC3(CCCCC3)N2O)C1=NCCc1ccccc1	-11	63*	0.4	15	0
CNCc1ccccc1Sc1cccc(O)c1	9	8	0.9	-3	-1
COCOCCn1cc(CN2CCS(=O)(=O)N(Cc3ccc(-c4ccc(OC)nc4)cc3)C(C(C)C)C2=O)nn1 (configuration not stated)	21	/	/	/	/
C/C(Cn1cnc([N+](=O)[O-])n1)=N\NC(=O)c1ccc(Br)cc1	-5	12	0.9	10	-8
COc1ccc([C@H]2C[C@H](O)[C@@H](n3cc(C4CC4)nn3)CN2C(=O)C2CCCCC2)cc1	-2	/	/	/	/
CCN(CC)S(=O)(=O)c1ccc(N2CCOCC2)c(NS(=O)(=O)c2ccc(Cl)s2)c1	-12	/	/	/	/
O=C(O)/C(=C\c1ccc(Cl)c([N+](=O)[O-])c1)c1ccc(S(=O)(=O)N2CCCCC2)s1	-21	61*	0.4	8	6
Cc1ccccc1NC(=O)CCC(=O)N/N=C/c1ccc(F)cc1	-17	-2	1	3	14
O=c1[nH]nc(CNc2ccc(C(F)(F)F)cc2)c2ccccc12	30	10	0.9	8	7
Cc1ccc(N=Nc2c(N)[nH]n3c(=O)cc(-c4ccccc4)nc23)cc1	-5	62*	0.4	-1	-25
SMILES	PfGluPho inh	Diaphorase inh	Diaph act CS	G6PDH CS	HKDC1 inhibitor
CN1CCN(C2=C(Cl)C(=O)C(c3cnc(N4CCCCC4)s3)=C(Cl)C2=O)CC1	91*	64*	0.4	51*	55*
CC(Sc1nnc(-c2ccccc2)c(-c2ccccc2)n1)C(=O)Nc1ncc(Cl)cc1Cl (configuration not stated)	20	53*	0.5	-11	14
CCOC(=O)c1cnc2ccc(C)cc2c1NCCO	32	10	0.9	4	-1
O=C(CSc1nnc(Cc2cc(=O)[nH]c(=O)[nH]2)n1-c1ccccc1)N1CCCCC1	26	12	0.9	1	-3
COc1ccc(OCc2nc3c4cc(OC)c(OC)cc4nc(=S)n3[nH]2)cc1	42	92*	0.1	-63	-2
N#Cc1c(NCCO)nc(NCc2ccccc2)c2c1CCN(Cc1ccccc1)C2	30	59*	0.4	38	2
Cc1cccc(N2CCN(C(=O)Cn3sc4nc(C)cc(C)c4c3=O)CC2C)c1 (configuration not stated)	105*	22	0.8	-3	-2
C#CCOCCOCCOCCNc1nc(N2CCN(C(=O)CCCCCCCCCCNC(=O)[C@H](CCCCN)n3cc(C)nn3)CC2)nc(N2CCN(C(=O)CCCCCCCCCCNC(=O)[C@H](CCCCN)n3cc(CCCC(=O)O)nn3)CC2)n1	59*	/	/	/	-11
C#CCOCCOCCOCCNc1nc(N2CCN(C(=O)CCCCCCCCCCNC(=O)[C@@H](CCC(=O)O)n3cc(CCCCCN)nn3)CC2)nc(N2CCN(C(=O)CCCCCCCCCCNC(=O)[C@H]([C@@H](C)CC)n3cc(CCCCCN)nn3)CC2)n1	8	/	/	/	-2
CC(C)N(CC#CCC1(O)c2ccccc2-c2ccccc21)CCO	20	60*	0.4	17	2
Cc1cc(C#N)c(C)c(SCc2[nH]nc3c2C(c2ccccc2)C(C#N)=C(N)O3)n1 (configuration not stated)	11	54*	0.5	1	9
COc1cc(/C=C2\SC(c3ccc(C)cc3)=NC2=O)cc(OC)c1OC	24	28	0.7	-46	2
O=C(c1ccc(Cl)cc1Cl)N1CCN(c2ccc(N3CCOCC3)nn2)CC1	-1	/	/	/	-4
CCN(C(=O)c1cc2cc3ccc(C)cc3nc2o1)c1ccc(OC)cc1	14	60*	0.4	-45	28
O=C(c1ccccc1)c1ccc2nc(-c3ccco3)c(-c3ccco3)nc2c1	35	74*	0.3	21	26
CSc1nc(=S)c2[nH]c(=S)[nH]c2[nH]1	88*	/	/	/	4
CC1(C(=O)O)COC(c2ccc([N+](=O)[O-])cc2)OC1 (configuration not stated)	-11	4	1	-2	-6
CCN1/C(=C2\SC(=S)N(Cc3ccccc3)C2=O)Sc2ccccc21	-19	8	0.9	-18	-5
CCCNC(=O)c1c(N)n(-c2ccc3c(c2)OCO3)c2nc3ccccc3nc12	-20	16	0.8	7	-1
CN(C)c1ccc2c(O)cc(=O)n(C)c2c1	39	60*	0.4	7	10
COc1cnn(-c2ccccc2)c(=O)c1OC	0	/	/	/	1
O=C1c2cccc3c([N+](=O)[O-])ccc(c23)C(=O)N1c1ccccn1	55	21	0.8	18	22
CCn1c(O)c(N=NC2=NC(=O)CS2)c2ccccc21	-26	65*	0.3	2	-9
Cc1cc(C)c2c(n1)sc1c(N3CCN(C)CC3)ncnc12	43	/	/	/	9
CCCCn1c(C)cc2cc(O)ccc21	11	32	0.7	57*	3
